Screens: PubChem BioAssay, several laboratories
Sampled rows, rich in hits. Any-hit rate of the full collection: about 2.2%.
GalR3 antagonist: human GalR3 antagonism | inhibition, % at 3 µM | O60755 | HEK293 GalR3-CNG cAMP membrane potential fluorescence; galR3 body fused to GalR1 C-terminus | 360,000 tested, 0.44% active;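 active = inhibition above the screen-wide average plus 3 SD, cut at about 13% in these data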;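 also: forskolin and galanin both at EC90 stimulate the cells; cAMP rise reported by CNG channel membrane potential dye signal; 0% = forskolin plus galanin with DMSO and 100% = forskolin alone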
Target sequence (O60755 1-299 limits assumed): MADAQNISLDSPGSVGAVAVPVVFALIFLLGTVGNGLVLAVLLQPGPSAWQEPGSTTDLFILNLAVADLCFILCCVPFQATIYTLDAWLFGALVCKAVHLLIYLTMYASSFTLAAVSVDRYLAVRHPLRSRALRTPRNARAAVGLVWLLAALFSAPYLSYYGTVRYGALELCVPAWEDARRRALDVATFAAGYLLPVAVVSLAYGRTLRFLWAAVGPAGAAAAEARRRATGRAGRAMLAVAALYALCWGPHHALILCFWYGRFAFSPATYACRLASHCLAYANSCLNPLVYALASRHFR
NR2E3 ag-1: activates human NR2E3 receptor | CHO-S Gal4-NCOR/VP16-NR2E3 two-hybrid, luciferase | inhibition of corepressor binding, % at 3.98 µM | 360,000 tested, 0.35% active;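 active = inhibition above the mean of all tested compounds plus 3 SD, cut at about 70% in these data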;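 also: 0% = DMSO with NR2E3 transfected cells and 100% = cells lacking NR2E3 construct; higher means lower luciferase signal from less NR2E3 corepressor binding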
Target sequence (Q9Y5X4 whole entry, looked up, the tested form may be a part): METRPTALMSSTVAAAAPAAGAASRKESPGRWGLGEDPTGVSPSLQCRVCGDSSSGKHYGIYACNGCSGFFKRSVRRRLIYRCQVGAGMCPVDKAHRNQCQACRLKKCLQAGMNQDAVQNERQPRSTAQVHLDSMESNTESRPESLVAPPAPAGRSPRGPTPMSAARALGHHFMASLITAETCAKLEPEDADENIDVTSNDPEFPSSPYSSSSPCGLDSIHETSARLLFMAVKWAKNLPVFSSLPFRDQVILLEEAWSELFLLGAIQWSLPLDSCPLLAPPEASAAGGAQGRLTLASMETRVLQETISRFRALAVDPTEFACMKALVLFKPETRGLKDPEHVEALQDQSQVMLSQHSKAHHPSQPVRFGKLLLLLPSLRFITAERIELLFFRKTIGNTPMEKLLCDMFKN
V-ATPase pH: alters yeast V-ATPase proton transport | AID 504577 | 350,000 tested, 0.37% active | S. cerevisiae, pHLuorin cytosolic pH fluorescence | response, % at 10 µM; in the data active = response mostly above about 7.3%, no sharp cut-off; inactive = mostly below about 5.4%; also: actives read high
FXN GAA850 act: activators of GAA850 frataxin (FXN) promoter. 360,000 tested, 0.56% active. activation, % at 6 µM. HEK293 lucGAA850 FXN promoter luciferase reporter, 24 h; percent of 10 µM SAHA response. AID 540364;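 active = activation above the average of all compounds screened plus 3 SD, cutoff fixed separately per campaign, cut at about 7.5% in these data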;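 also: 0% = DMSO wells and 100% = 10 µM SAHA wells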
NR2E3 ag-2: activates human photoreceptor nuclear receptor NR2E3; inhibition of corepressor binding, % at 4.78 µM; 320,000 tested, 0.12% active; GST-NR2E3/biotin-RetCOR TR-FRET, 1536-well; Q9Y5X4;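 active = percent inhibition above the cutoff of mean plus 3 SD of all tested compounds, set per screening campaign, cut at about 20% in these data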;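 also: 0% = DMSO wells and 100% = biotin wells as full block of FRET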
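Test system – NR2E3–RetCOR corepressor complex · Quantity – NR2E3 fusion 1.35 nM · Buffer or medium – Tris pH 7.5 · Incubation – Compound–protein incubation for 5 h at 4 °C · Technique – TR-FRET, Eu(K)-anti-GST donor, streptavidin-D2 acceptor, ex 340, em 617/671 nm · Evaluation – percent inhibition of 671/617 nm emission ratio versus biotin and DMSO controls · Plate – 1536-well format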
Env fusion inh: blocks HIV Env-driven cell-cell fusion. HeLa-JRFL Env/CEM21 cell fusion, luciferase. inhibition, % at 12.3 µM. 360,000 tested, 1.1% active. AID 651610;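 active = mean replicate inhibition score of at least 50 and every replicate individually at or above 50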;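 also: 0% = plate neutral controls and 100% = maraviroc near 300 nM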
GAA30 FXN cntr: counter-screen for GAA850 frataxin promoter activators: GAA30 promoter activation; shares compounds with FXN GAA850 act; HEK293 lucGAA30 FXN promoter luciferase, 24 h; DMSO = 0%, 5 µM ipriflavone = 100%; activation, % at 6 µM; 1,900 tested, 66% active; AID 588350;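 active = mean activation above the mean of solvent-only control wells plus 3 SD, cut at about 22% in these data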;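 also: counterscreen of GAA850 promoter hits where activity marks nonselective or luminescence artifacts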
GAA850 confirm: GAA850 FXN promoter activation confirmation; 1,900 tested, 86% active; AID 588351; HEK293 lucGAA850 FXN promoter luciferase reporter, 24 h; 100% = activation by SAHA; activation, % at 6 µM; shares compounds with FXN GAA850 act;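 active = mean activation above a set limit taken from the primary screen, cut at about 8% in these data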;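 also: 0% = DMSO wells and 100% = 10 µM SAHA wells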
Numbers without * were called inactive; [ ] = another dose, or the depositor's remark.

CCn1c(SCC(=O)Nc2oc(-c3ccccc3)c(-c3ccccc3)c2C#N)nnc1-c1cc(OC)cc(OC)c1 was read as NR2E3 ag-1 -19, V-ATPase pH -1, FXN GAA850 act 13*, NR2E3 ag-2 -3, GAA30 FXN cntr 12 and GAA850 confirm 1.
Screening C[C@H]1CN([C@@H](C)CO)C(=O)c2cc(NC(=O)CCC(F)(F)F)ccc2O[C@@H]1CN(C)S(C)(=O)=O returned Env fusion inh 2[16.7 µM].
For Clc1nc2ccccc2cc1/C=N/Nc1nc2ccccc2[nH]1 the results were GalR3 antagonist -6, NR2E3 ag-1 -74, V-ATPase pH 1, FXN GAA850 act 8.4*, NR2E3 ag-2 4, Env fusion inh -338, GAA30 FXN cntr 128* and GAA850 confirm 44*.
For COc1ccc(C(=O)C2CCN(C(=O)c3ccc(F)cc3)CC2)cc1 the results were GalR3 antagonist -9, NR2E3 ag-1 -3, V-ATPase pH 1, FXN GAA850 act 1, NR2E3 ag-2 4 and Env fusion inh 10.
Cc1ccc2nc(NC(=O)COC(=O)c3ccc(Br)o3)sc2c1 was read as GalR3 antagonist -3, NR2E3 ag-1 -40, V-ATPase pH 0, FXN GAA850 act 9.4*, NR2E3 ag-2 1, GAA30 FXN cntr 88* and GAA850 confirm 28*.
For CCCN1C[C@H](C)[C@H](OC)CN(C)C(=O)c2cc(NS(C)(=O)=O)ccc2OC[C@@H]1C the results were Env fusion inh -9[16.7 µM].
For C[C@@H]1CCCCO[C@@H](CN(C)Cc2ccccc2)[C@H](C)CN([C@@H](C)CO)C(=O)c2cc(NS(=O)(=O)c3ccccc3)ccc2O1 the results were Env fusion inh 7[16.7 µM].
`C[C@H](O)[C@@H]1C(=O)N2CCc3c([nH]c4cccc(-c5ccccc5)c34)[C@@H]2C[C@@H]1N(C)C(=O)c1ccccc1` gave GalR3 antagonist -7 and Env fusion inh 7.
For O=C(NNC(=S)Nc1ccccc1)Nc1ccccc1 the results were GalR3 antagonist -4, NR2E3 ag-1 -101, V-ATPase pH -1, FXN GAA850 act 7.7*, NR2E3 ag-2 -1, Env fusion inh 7, GAA30 FXN cntr 36* and GAA850 confirm 11*.
Screening Cc1nn2c(N)c(C#N)cnc2c1-c1ccccc1 returned GalR3 antagonist -3, NR2E3 ag-1 -9, V-ATPase pH -1, FXN GAA850 act 9.0*, NR2E3 ag-2 -1, GAA30 FXN cntr 38* and GAA850 confirm 20*.
Cc1ccc(/C=N/NC(=O)c2c(-c3ccccc3)noc2C)o1 was read as GalR3 antagonist -3, NR2E3 ag-1 8, V-ATPase pH -2, FXN GAA850 act 1, NR2E3 ag-2 -2 and Env fusion inh 21.
`COc1ccc(NC(=S)Nc2ccccn2)c(OC)c1` gave GalR3 antagonist -1, NR2E3 ag-1 -21, V-ATPase pH -6, FXN GAA850 act 8.1*, NR2E3 ag-2 3, Env fusion inh -244, GAA30 FXN cntr 107* and GAA850 confirm 46*.
`CO/N=C/c1ccc(N2CCN(C(=O)c3ccc(F)cc3)CC2)c([N+](=O)[O-])c1` gave GalR3 antagonist -9, NR2E3 ag-1 11, V-ATPase pH 9, FXN GAA850 act -1, NR2E3 ag-2 -2 and Env fusion inh -11.
Screening C=CCn1c2ccccc2c(=O)c2cc(C#Cc3ccccn3)ccc21 returned GalR3 antagonist -7, NR2E3 ag-1 -74, V-ATPase pH 3, FXN GAA850 act 9.0*, NR2E3 ag-2 3, Env fusion inh -59, GAA30 FXN cntr 140* and GAA850 confirm 44*.
CCOC(=O)c1c(CSC(=N)N)n(-c2ccc(C)cc2)c2cc(Br)c(OC(C)=O)cc12 was read as GalR3 antagonist -11, NR2E3 ag-1 -29, V-ATPase pH 0, FXN GAA850 act 12*, NR2E3 ag-2 0, Env fusion inh -41, GAA30 FXN cntr -10 and GAA850 confirm 38*.
O=C1CC(=O)C(n2cncn2)C(c2cccc(Cl)c2)C1 (stereo not given) was read as GalR3 antagonist -4, NR2E3 ag-1 -9, V-ATPase pH 0, FXN GAA850 act 0, NR2E3 ag-2 0 and Env fusion inh -115.
Screening Cc1ccc(N=Nc2c(O)n(CN3CCOCC3)c3ccccc23)cc1 returned NR2E3 ag-1 -115, V-ATPase pH -5, FXN GAA850 act 7.7*, NR2E3 ag-2 0, GAA30 FXN cntr 135* and GAA850 confirm 50*.
For Cc1ccc(NC(=O)CCc2nnc3ccc(N4CCOCC4)nn23)cc1C the results were GalR3 antagonist 3, NR2E3 ag-1 -7, V-ATPase pH 2, FXN GAA850 act 13*, NR2E3 ag-2 6, Env fusion inh 11, GAA30 FXN cntr 11 and GAA850 confirm 3.
Fc1ccc(-c2cnn3c(-c4ccncc4)ccnc23)cc1 was read as GalR3 antagonist -3, NR2E3 ag-1 -154, V-ATPase pH -1, FXN GAA850 act 8.6*, NR2E3 ag-2 6, Env fusion inh -154, GAA30 FXN cntr 96* and GAA850 confirm 30*.
Cc1cccc(-c2cc(C(=O)Nc3sc(C)c(C)c3C(N)=O)c3ccccc3n2)c1 was read as GalR3 antagonist -2, NR2E3 ag-1 5, V-ATPase pH -2, FXN GAA850 act 0 and NR2E3 ag-2 6.
`COc1ccc(/C=C/C(=O)OCC(=O)Nc2nnc(-c3ccccc3)o2)c(OC)c1` gave GalR3 antagonist -4, NR2E3 ag-1 -10, V-ATPase pH 2, FXN GAA850 act -1 and Env fusion inh -6.
`CCC(=O)Nc1ccc2c(c1)C(=O)N(C)[C@H]1CC[C@@H](CC(=O)NC3CCCC3)O[C@@H]1CO2` gave Env fusion inh 0[16.7 µM].
CC[C@@]12C(=O)N(c3ccccc3)C(=O)N1[C@H](c1ccc(OC)cc1)[C@@H]1C(=O)N(C(C)(C)C)C(=O)[C@@H]12 was read as GalR3 antagonist 0, NR2E3 ag-1 -10, V-ATPase pH 3, FXN GAA850 act 11*, NR2E3 ag-2 5, Env fusion inh 73*, GAA30 FXN cntr 35* and GAA850 confirm 14*.
For Clc1ccc(/C=N/Nc2ccccn2)cc1 the results were GalR3 antagonist -10, NR2E3 ag-1 -92, V-ATPase pH -2, FXN GAA850 act 6, NR2E3 ag-2 4 and Env fusion inh -42.
Screening CCCCS/C(N)=N/N=C/c1ccccc1O returned GalR3 antagonist -2, NR2E3 ag-1 -111, V-ATPase pH -4, FXN GAA850 act 7.7*, NR2E3 ag-2 -3, Env fusion inh -88, GAA30 FXN cntr 110* and GAA850 confirm 28*.
`CNC[C@@H]1OCCCC[C@@H](C)Oc2ccc(NS(=O)(=O)c3ccccc3)cc2C(=O)N([C@H](C)CO)C[C@H]1C` gave Env fusion inh 20[16.7 µM].
